# Hits are enriched below; roughly 29% of the tested compounds scored in any of these assays.
# E coli WT exp: E. coli BW25113 growth inhibition, expanded screen | 98,000 tested, 0.15% active | growth inhibition, % at 100 µM | OD600 absorbance;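 active means growth inhibition above about 50% at one test dose, limit read from the data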;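 further: growth measured after 20 h incubation at 37 °C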
# CYP2C19 activ: cytochrome P450 2C19 (human) activation | P33261 | 96,000 tested, under 10 active | activation factor at 5 µM | recombinant CYP2C19, luciferin-H EGE luminescence; stronger effect = higher value; 0 = fully inhibited enzyme, 1 = untreated enzyme;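 active means activation factor of at least 2 at 5 µM in the primary screen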;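 further: 0 = wells with 2.5 mM tranylcypromine and 1 = vehicle-only wells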
# CYP2C9 act: activators of human CYP2C9. recombinant CYP2C9, luciferin-H conversion, luminescence; stronger effect = higher value; factor 1 = untreated enzyme, 0 = blocked. P11712. 96,000 tested, 1.4% active. activation factor at 5 µM;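 active means activation factor of 2 or more for CYP2C9 at a 5 µM dose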;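 further: 0 = sulfaphenazole-blocked wells and 1 = vehicle-only wells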
# Target sequence (P11712 whole entry, looked up): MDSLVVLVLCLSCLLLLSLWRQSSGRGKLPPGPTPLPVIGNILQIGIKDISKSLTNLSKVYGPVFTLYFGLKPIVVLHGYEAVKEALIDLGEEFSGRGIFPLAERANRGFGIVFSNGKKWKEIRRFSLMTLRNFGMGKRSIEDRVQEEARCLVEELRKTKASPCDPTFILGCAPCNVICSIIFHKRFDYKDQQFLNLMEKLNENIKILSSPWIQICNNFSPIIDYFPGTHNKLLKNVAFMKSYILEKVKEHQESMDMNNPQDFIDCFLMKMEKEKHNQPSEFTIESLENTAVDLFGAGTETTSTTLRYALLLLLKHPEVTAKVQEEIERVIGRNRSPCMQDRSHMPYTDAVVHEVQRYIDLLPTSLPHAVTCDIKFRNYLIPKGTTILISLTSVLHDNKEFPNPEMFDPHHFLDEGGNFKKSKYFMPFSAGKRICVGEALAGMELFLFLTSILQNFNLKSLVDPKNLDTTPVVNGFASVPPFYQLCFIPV
# CYP2C9 inhib: human CYP2C9 inhibition; P11712; CYP2C9 Supersomes, luciferin-H conversion, luminescence; inhibition, % at 5 µM; 96,000 tested, 20% active; AID 777;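 active means blocking of liver enzyme CYP2C9 beyond about 50% at 5 µM, limit read from the data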
# tolC growth inh: E. coli tolC mutant growth inhibition; AID 573; 65,000 tested, 2.2% active; growth inhibition, % at 10 µM (by protocol); E. coli BW25113 tolC mutant growth, OD615;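 active means growth inhibition at or above a cutoff equal to the mean over every tested compound plus 3 SD, cut at about 60% in these data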;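 further: growth measured after 20 h incubation at 37 °C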
#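 Test system: tolC-deleted E. coli BW25113 | Medium: LB with kanamycin 50 µg/mL | Compound dosing: Single concentration, 10 µM final per compound | Schedule: 37 °C, 20 h exposure | Measured by: OD at 615 nm | Evaluation: Percent growth inhibition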
# CYP2C19 inh: blocks human cytochrome P450 2C19 | 96,000 tested, 21% active | CYP2C19 Supersomes, luciferin-H EGE luminescence, 30 min | P33261 | inhibition, % at 5 µM;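 active means CYP2C19 inhibition above a set limit at 5 µM in the primary screen, cut at about 50% in these data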;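 further: plate controls were negative control wells for no effect and 2.5 mM tranylcypromine positive control for full effect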
# The depositor's hits bear a star; x = not tested or not shown.
SMILES,E coli WT exp,CYP2C19 activ,CYP2C9 act,CYP2C9 inhib,tolC growth inh,CYP2C19 inh
C(=N\N(c1ccccc1)c1ccccc1)/c1ccc2c(c1)OCO2,-12.0,0.9,0.4,55.6*,x,12.0
CCC1Oc2ccc(C)cc2N(CC(=O)NCCCN2CCCCC2CC)C1=O (stereo not given),-4.0,1.1,1.1,-8.2,-1.0,-8.9
COc1ccc(C(c2nnnn2C(C)(C)C)N2CCN(c3nc4ccccc4s3)CC2)cc1 (stereo not given),-13.0,0.8,0.4,63.2*,1.5,18.5
c1ccc2c(c1)NC(CN1CCOCC1)CO2 (stereo not given),1.0,0.5,1.1,-8.9,-4.5,53.0*
O=S1(=O)C=C(Oc2ccc3ccccc3c2)c2ccccc21,-9.0,0.5,0.7,34.4,x,48.9
Cc1[nH]nc2c1C(Cc1ccccc1)C(C#N)=C(N)O2 (stereo not given),-12.0,0.3,0.7,33.0,7.1,65.5*
Cc1ccccc1-c1nc(Cc2ccccc2)no1,8.0,0.8,0.9,8.6,14.7,17.0
Cc1ccc(N(Cc2ccccc2F)S(C)(=O)=O)cc1C,7.0,0,0.3,73.2*,x,97.8*
CCN(CC)S(=O)(=O)c1cc([N+](=O)[O-])ccc1NNC(=O)Nc1ccccc1OC,-12.0,0.5,0.4,63.0*,x,50.8*
Cc1c(C(=O)N2CCN(c3ccccn3)CC2)sc2ncnc(N3CCN(c4ccccc4)CC3)c12,x,x,x,x,36.5,x
COC(=O)c1cc(OC)c(OC)cc1NC(=S)N1CCN(Cc2ccccc2)CC1,-3.0,0,0.6,44.4,x,100.0*
CCOc1ccc2[nH]c(=O)c(CN(Cc3ccccc3OC)C(=O)c3ccccc3)cc2c1,-15.0,0.7,0.6,43.5,x,26.9
C/C(=N/NS(=O)(=O)c1ccc(Cl)cc1)c1cccc(NC(=O)c2ccc(Cl)cc2Cl)c1,-6.0,0.3,0,97.3*,x,74.6*
COC(=O)c1ccccc1NC(=O)Nc1cnccn1,-1.0,1,1.1,-6.2,0.0,-0.9
CCOC(=O)c1c(C)[nH]c(C(=O)COC(=O)CNC(=O)C2CCCCC2)c1C,-10.0,0.9,0.6,37.1,-14.3,12.6
COc1ccc(CCNC(=O)C2CCN(S(=O)(=O)c3cccc4nonc34)CC2)cc1OC,-11.0,0.7,0.8,17.8,-11.2,27.1
Cc1cc(C)cc(NC(=O)C2(c3ccccc3)CC2(Cl)Cl)c1 (stereo not given),-3.0,0.7,0.6,42.7,x,27.8
CSCCC(NC(=O)C1CC1)c1nc2ccccc2[nH]1 (stereo not given),-2.0,0.9,0.9,6.1,-2.0,13.2
CCCc1[nH]nc2c1C(c1ccc(OC(=O)N3CCOCC3)c(OC)c1)C(C#N)=C(N)O2 (stereo not given),2.0,1,1,4.2,-6.8,1.8
CC1(C)CC(=O)C2=C(C1)OC(/N=C/N1CCOCC1)=C(C#N)C2c1ccccc1 (stereo not given),7.0,0.7,0.3,65.4*,51.3,30.7
CCN(CC)CC(=O)Nc1cc(C)c2c(=O)oc3ccccc3c2n1,x,x,x,x,-4.0,x
COc1ccc(-c2nnc(SCC(=O)Nc3ccc4c(c3)OCCO4)n2N)cc1OC,-6.0,1,0.4,58.3*,x,3.6
O=C(/C=C/c1cccc([N+](=O)[O-])c1)NCCSc1ccccc1,13.0,0.9,1.3,-33.2,x,11.2
Cc1nc(NCCc2ccccc2)c2oc3ccccc3c2n1,-5.0,0.7,0.5,48.5,x,31.0
COC(=O)C1CCN(C(=O)/C=C/c2ccc(OC)cc2)CC1,-1.0,0.6,0.8,16.4,x,39.7
SMILES,E coli WT exp,CYP2C19 activ,CYP2C9 act,CYP2C9 inhib,tolC growth inh,CYP2C19 inh
CC(C)c1ccc(CN2CCC(C(=O)NCc3cccnc3)CC2)cc1,8.0,1,0.8,18.6,x,2.6
C=C(C)c1ccc(C(C)(C)NC(=O)N(Cc2ccccc2)Cc2ccco2)cc1,1.0,1.1,1.1,-9.6,x,-11.7
CCCCCC(=O)N/N=C(\C)c1ccc(Cl)cc1,3.0,0.5,0.7,31.6,x,48.2
Cc1ccc(C)c(Cn2c(CN(C)Cc3ccccc3)nc3c2c(=O)n(C)c(=O)n3C)c1,-6.0,0.3,0.1,92.2*,80.7*,65.8*
COCCN1C(=O)c2ccccc2C(C(=O)Nc2ccc3c(c2)OCCO3)C1c1ccc(F)cc1 (stereo not given),-1.0,1,1,1.8,x,-2.9
O=C(NC1CCCC1)C(c1cccs1)N(Cc1ccco1)C(=O)c1csnn1 (stereo not given),-5.0,0.7,0.9,10.9,-9.1,25.4
Cc1c(Cl)cccc1NC(=S)NN1CCOCC1,6.0,0.3,1.1,-6.8,x,67.4*
O/N=C\c1cccn1-c1ccc(Br)cc1,19.0,0.3,0.7,26.0,x,68.5*

# Source: PubChem BioAssay (several laboratories)
